Activity calls are given as the source filed them. No cut-off for these calls is given here.
Key:
Salmonella enterica = assay: Antibacterial activity against Salmonella choleraesuis ATCC 13312 assessed as bacterial growth inhibition incubated for 18 to 24 hrs by broth dilution method; format: functional; details: time 18-24 hrs
Procedure, shortened: (§1)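 Log-phase bacteria grown at 37 °C in MHB, diluted to 10^5 CFU/mL, mixed 1:1 with serial peptide dilutions (peptide diluted in 0.01% acetic acid, 0.2% BSA); 37 °C for 18-24 h. MIC read by OD492 as lowest concentration giving no growth; mean of 3-5 independent experiments.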

Escherichia coli [1] = assay: Antibacterial activity against Escherichia coli ATCC 25922 assessed as bacterial growth inhibition incubated for 18 to 24 hrs by microtiter broth dilution method; format: functional; details: time 18-24 hrs
Procedure, shortened: (§2)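 Log-phase cells (grown overnight at 37 °C, subcultured in MHB) diluted to 10^5 CFU/mL in MHB and mixed 1:1 with serial peptide dilutions prepared in 0.01% acetic acid/0.2% BSA. Incubated 37 °C for 18-24 h. MIC is the lowest concentration giving no growth by OD492. Reported as the average of 3-5 independent experiments.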

Cell membrane [2] = assay: Induction of inner membrane permeabilization in Escherichia coli O157:H7 CICC 21530 assessed as cytoplasmic beta-galactosidase release at 1 times MIC using ONPG as substrate by […]; format: subcellular
Staphylococcus aureus [3] = assay: Antibacterial activity against Staphylococcus aureus ATCC 29213 assessed as bacterial growth inhibition incubated for 18 to 24 hrs in presence of 150 mM NaCl by microtiter broth dilution method (reference value: 0.43 to > 71.5 uM); format: functional; details: time 18-24 hrs
[4] = system: Salmonella enterica subsp. enterica serovar Paratyphi B; assay: Antibacterial activity against Salmonella paratyphi B CICC 21495 assessed as bacterial growth inhibition incubated for 18 to 24 hrs by microtiter broth dilution method; format: functional; details: time 18-24 hrs; procedure, shortened: as §1
Cell membrane [5] = assay: Induction of cell membrane depolarization in Escherichia coli O157:H7 CICC 21530 assessed as increase in fluorescence intensity at 0.5 to 2 times MIC preincubated for 90 mins followed by KCl addition and measured after 15 to 30 mins by DiSC3-5 staining based fluorescence spectroscopic technique; format: subcellular; details: time 105-120 min
Salmonella paratyphi = assay: Antibacterial activity against Salmonella paratyphi A CICC 20501 assessed as bacterial growth inhibition incubated for 18 to 24 hrs by microtiter broth dilution method; format: functional, Salmonella enterica subsp. enterica serovar Paratyphi A; details: Salmonella enterica, time 18-24 hrs; procedure, shortened: as §1
Escherichia coli [6] = assay: Bactericidal activity against Escherichia coli O157:H7 CICC 21530 assessed as bacterial killing at 1 times MIC by time kill assay; format: functional, organism-based; details: time 1085.0 min, TDE = time-dependent effect
Staphylococcus aureus [7] = assay: Antibacterial activity against Staphylococcus aureus ATCC 29213 assessed as bacterial growth inhibition incubated for 18 to 24 hrs by microtiter broth dilution method; format: functional; details: time 18-24 hrs; procedure, shortened: as §2
Shigella flexneri = assay: Antibacterial activity against Shigella flexneri CMCC 51571 assessed as bacterial growth inhibition incubated for 18 to 24 hrs by microtiter broth dilution method; format: functional; details: time 18-24 hrs; procedure, shortened: as §2
Listeria monocytogenes [8] = assay: Antibacterial activity against Listeria monocytogenes CICC 21633 assessed as bacterial growth inhibition incubated for 18 to 24 hrs by microtiter broth dilution method; format: functional; details: time 18-24 hrs; procedure, shortened: as §2
Salmonella typhimurium = assay: Antibacterial activity against Salmonella typhimurium CMCC 51005 assessed as bacterial growth inhibition incubated for 18 to 24 hrs by microtiter broth dilution method; format: functional, Salmonella enterica subsp. enterica serovar Typhimurium; details: Salmonella enterica, time 18-24 hrs; procedure, shortened: as §2
Escherichia coli [9] = assay: Antibacterial activity against Escherichia coli O157:H7 CICC 21530 assessed as bacterial growth inhibition incubated for 18 to 24 hrs in presence of 4 mM FeCl3 by microtiter broth dilution method (reference value: 0.85 to > 71.5 uM); format: functional; details: time 18-24 hrs
Escherichia coli [10] = assay: Antibacterial activity against Escherichia coli O157:H7 CICC 21530 assessed as bacterial growth inhibition incubated for 18 to 24 hrs by microtiter broth dilution method; format: functional; details: time 18-24 hrs; procedure, shortened: as §1
Vibrio parahaemolyticus = assay: Antibacterial activity against Vibrio parahaemolyticus CICC 21617 assessed as bacterial growth inhibition incubated for 18 to 24 hrs by broth dilution method; format: functional; details: time 18-24 hrs; procedure, shortened: as §2
Staphylococcus aureus [11] = assay: Antibacterial activity against Staphylococcus aureus ATCC 29213 assessed as bacterial growth inhibition incubated for 18 to 24 hrs in presence of 4.5 mM KCl by microtiter broth dilution method (reference value: 0.43 to > 71.5 uM); format: functional; details: time 18-24 hrs
Listeria monocytogenes [12] = assay: Antibacterial activity against Listeria monocytogenes CICC 21662 assessed as bacterial growth inhibition incubated for 18 to 24 hrs by microtiter broth dilution method; format: functional; details: time 18-24 hrs; procedure, shortened: as §2
Staphylococcus aureus [13] = assay: Antibacterial activity against methicillin resistant Staphylococcus aureus ATCC 43300 assessed as bacterial growth inhibition incubated for 18 to 24 hrs by microtiter broth dilution method; format: functional; details: time 18-24 hrs; procedure, shortened: as §1
RAW264.7 [14] = assay: Cytotoxicity against mouse RAW264.7 cells assessed as increase in cell viability at 64 uM incubated for 24 hrs by MTT assay relative to control; format: cell-based; details: raw264.7, 24 h
Procedure, shortened: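 RAW264.7 macrophages were grown in DMEM with 10% FBS, 2 mM glutamine and penicillin/streptomycin at 37 °C in 5% CO2. Cells seeded at 1.0-2.0 × 10^4 per well and treated with peptide (final 0.25-64 µM) for 24 h at 37 °C. MTT at 0.5 mg/mL added for 4 h, formazan dissolved in DMSO, read at 570 nm.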

[15] = Therapeutic index, ratio of MHC10 for human RBC to geometric mean of peptide MIC for Escherichia coli O157:H7 CICC 21530; format: toxicity; details: human red blood cells (RBC), pooled result: one value given for 11 cell lines, strains, targets or settings, read-out: TI
Procedure, shortened: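 Therapeutic index = MHC (peptide concentration giving 10% hemolysis of human RBCs, 1 h, 37 °C, A540) divided by geometric mean of MICs from broth microdilution (10^5 CFU/mL in MHB, 37 °C, 18-24 h, OD492).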

Cell membrane [16] = assay: Induction of outer membrane permeabilization in Escherichia coli O157:H7 CICC 21530 assessed as increase in fluorescence intensity by NPN-dye based fluorescence assay; format: subcellular; details: dose 0.625-7.5 µM
RAW264.7 [17] = assay: Antiinflammatory activity against mouse RAW264.7 cells assessed as inhibition of LPS-induced TNF-alpha production at 0.5 to 64 uM measured after 24 hrs by […] ELISA; format: functional, cell-based; details: dose 0.5-64 µM
Procedure, shortened: (§3)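 RAW264.7 cells plated at 1-2 × 10^5 cells/mL and stimulated with 500 ng/mL LPS with or without peptide (0.5-64 µM) for 24 h at 37 °C. Controls were untreated cells and LPS alone. TNF-α in the supernatant measured by ELISA. NO measured by Griess reagent (1% sulfanilamide, 0.1% naphthylethylenediamine, 5% phosphoric acid).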

RAW264.7 [18] = assay: Antiinflammatory activity against mouse RAW264.7 cells assessed as inhibition of LPS-induced nitric oxide production measured after 24 hrs by Griess reagent based ELISA; format: functional, cell-based; details: dose 0.5-64 µM; procedure, shortened: as §3
Staphylococcus aureus [19] = assay: Antibacterial activity against Staphylococcus aureus GIM 1.160 assessed as bacterial growth inhibition incubated for 18 to 24 hrs by microtiter broth dilution method; format: functional; details: time 18-24 hrs; procedure, shortened: as §2
Staphylococcus aureus [20] = assay: Antibacterial activity against Staphylococcus aureus ATCC 29213 assessed as bacterial growth inhibition incubated for 18 to 24 hrs in presence of 1 mM MgCl2 by microtiter broth dilution method (reference value: 0.43 to > 71.5 uM); format: functional; details: time 18-24 hrs

Substance	MIC (Salmonella enterica) [µM]	MIC (Escherichia coli [1]) [µM]	Activity (Cell membrane [2])	MIC (Staphylococcus aureus [3]) [µM]	MIC [4] [µM]	Activity (Cell membrane [5])	MIC (Salmonella paratyphi) [µM]	Activity (Escherichia coli [6])	MIC (Staphylococcus aureus [7]) [µM]	MIC (Shigella flexneri) [µM]	MIC (Listeria monocytogenes [8]) [µM]	MIC (Salmonella typhimurium) [µM]	MIC (Escherichia coli [9]) [µM]	MIC (Escherichia coli [10]) [µM]	MIC (Vibrio parahaemolyticus) [µM]	MIC (Staphylococcus aureus [11]) [µM]	MIC (Listeria monocytogenes [12]) [µM]	MIC (Staphylococcus aureus [13]) [µM]	Activity (RAW264.7 [14]) [%]	selectivity ratio [15]	further results
H-WGRAFSRGVRRLARGGRG-NH2	15.9	31.8	inactive	> 63.5	15.9	Active	15.9	Tde	31.8	15.9	31.8	> 63.5	> 63.5	7.94	> 63.5	> 63.5	15.9	> 63.5	85.48	4.26	Activity (Cell membrane [16]): Dose-dependent effect; Activity (RAW264.7 [17]): Active; Activity (RAW264.7 [18]): Dose-dependent effect; MIC (Staphylococcus aureus [19]): 15.9 µM; MIC (Staphylococcus aureus [20]): > 63.5 µM
H-WGRAFSAGVHRLANGGNG-NH2	> 70.1	> 70.1	inactive	> 70.1	> 70.1	Active	> 70.1	Tde	> 70.1	> 70.1	> 70.1	> 70.1	> 70.1	> 70.1	> 70.1	> 70.1	> 70.1	> 70.1	77.58	1	Activity (Cell membrane [16]): Dose-dependent effect; Activity (RAW264.7 [17]): Active; Activity (RAW264.7 [18]): Dose-dependent effect; MIC (Staphylococcus aureus [19]): 70.1 µM; MIC (Staphylococcus aureus [20]): > 70.1 µM
H-WGEAFSAGVHRLANGGNG-NH2	> 71.2	> 71.2	inactive	> 71.2	> 71.2	Active	> 71.2	Tde	> 71.2	> 71.2	> 71.2	> 71.2	> 71.2	> 71.2	> 71.2	> 71.2	> 71.2	> 71.2	73.62	1	Activity (RAW264.7 [17]): Active; Activity (RAW264.7 [18]): Dose-dependent effect; MIC (Staphylococcus aureus [19]): > 71.2 µM; MIC (Staphylococcus aureus [20]): > 71.2 µM
H-WLRAFRRLVRRLARGLRR-NH2	1.7	1.7	Active	1.7	0.85	Active	0.43	Tde	0.43	0.43	0.21	6.81	6.81	0.85	1.7	0.21	0.21	0.85	40.73	20.5	Activity (Cell membrane [16]): Dose-dependent effect; Activity (RAW264.7 [17]): Active; Activity (RAW264.7 [18]): Dose-dependent effect; MIC (Staphylococcus aureus [19]): 0.43 µM; MIC (Staphylococcus aureus [20]): 0.21 µM
H-WLRAFRRLVRRLARLLRR-NH2	13.3	13.3	inactive	26.6	3.32	Active	6.65	Tde	6.65	1.66	3.32	> 53.2	> 53.2	3.32	6.65	1.66	3.32	3.32	48.25	4.83	Activity (Cell membrane [16]): Dose-dependent effect; Activity (RAW264.7 [17]): Active; Activity (RAW264.7 [18]): Dose-dependent effect; MIC (Staphylococcus aureus [19]): 1.66 µM; MIC (Staphylococcus aureus [20]): 0.83 µM
H-WGRAFSAGVHRLARGGRG-NH2	33.5	> 67	inactive	> 67	> 67	Active	33.5	Tde	> 67	> 67	67	> 67	> 67	16.8	> 67	> 67	33.5	> 67	87.22	1.55	Activity (Cell membrane [16]): Dose-dependent effect; Activity (RAW264.7 [17]): Active; Activity (RAW264.7 [18]): Dose-dependent effect; MIC (Staphylococcus aureus [19]): > 67 µM; MIC (Staphylococcus aureus [20]): > 67 µM
H-WGRAFRRGVRRLARGGRR-NH2	14.7	14.7	inactive	14.7	3.67	Active	7.33	Tde	14.7	7.33	7.33	> 58.6	> 58.6	3.67	29.3	7.33	7.33	14.7	74.8	7.51	Activity (Cell membrane [16]): Dose-dependent effect; Activity (RAW264.7 [17]): Active; Activity (RAW264.7 [18]): Dose-dependent effect; MIC (Staphylococcus aureus [19]): 7.33 µM; MIC (Staphylococcus aureus [20]): 3.67 µM
H-WGRAFRRLVRRLARGLRR-NH2	13.9	27.9	inactive	6.97	6.97	Active	3.49	Tde	3.49	3.49	1.74	13.9	> 55.8	6.97	13.9	0.87	1.74	6.97	64.79	10.3	Activity (Cell membrane [16]): Dose-dependent effect; Activity (RAW264.7 [17]): Active; Activity (RAW264.7 [18]): Dose-dependent effect; MIC (Staphylococcus aureus [19]): 1.74 µM; MIC (Staphylococcus aureus [20]): 1.74 µM
